Screens from PubChem.
An excerpt weighted towards active compounds, which were near 2.6% of everything screened.
SENP6 block – SENP6 protease inhibition; Q9GZR1; Recombinant SENP6 catalytic domain, aminoluciferin luminescence; AID 2599; hit rate 1.8% among 330,000; inhibition, % at 10 µM;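 active = inhibition above about 50% at the single tested dose, limit read from the data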;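 also: plate controls were DMSO wells with enzyme for no effect and DMSO wells lacking enzyme for full effect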
SENP8 block-1 – SENP8 (human) protease inhibition; Q96LD8; recombinant SENP8, Nedd8 substrate fluorescence; inhibition, % at 20 µM; hit rate 0.64% among 360,000; AID 602440; in the data active = inhibition mostly above about 40%, no sharp cut-off; inactive = mostly below about 27%
SENP7 block – inhibitors of human SENP7 protease; inhibition, % at 5 µM; Q9BQF6; recombinant SENP7, Z-RLRGG-aminoluciferin luminescence, 40 min; AID 434973; hit rate 1.5% among 330,000;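 active = inhibition above about 50% at the single test dose, limit read from the data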;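 also: plate controls were DMSO with enzyme for no effect and no enzyme buffer wells for full effect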
Target sequence (Q9BQF6 706-1050 limits assumed): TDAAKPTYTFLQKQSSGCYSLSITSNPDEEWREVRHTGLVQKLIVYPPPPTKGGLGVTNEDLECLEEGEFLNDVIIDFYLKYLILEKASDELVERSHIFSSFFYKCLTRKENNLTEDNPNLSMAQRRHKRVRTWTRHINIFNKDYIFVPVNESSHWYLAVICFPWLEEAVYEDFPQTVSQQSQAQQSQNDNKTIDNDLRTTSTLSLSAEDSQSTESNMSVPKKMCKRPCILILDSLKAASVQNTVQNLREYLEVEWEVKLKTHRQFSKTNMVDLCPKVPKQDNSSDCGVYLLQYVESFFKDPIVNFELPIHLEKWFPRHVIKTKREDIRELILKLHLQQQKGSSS
SENP1 inh – inhibitors of human SENP1 SUMO protease catalytic domain; hit rate 0.21% among 360,000; Q9P0U3; recombinant SENP1 catalytic domain, CyPet-SUMO1-YPet FRET cleavage; inhibition, % at 10 µM; AID 624204;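 active = inhibition at least 30% at 10 µM, raw YFP signal under a set limit, fluorescence ratio 0.5 to 1.5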;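 also: 0% = enzyme with DMSO and 100% = no enzyme wells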
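Test system: human SENP1 catalytic domain; medium: Tris pH 8 buffer plus EDTA, NaCl, BME, BSA, NP40, catalase; incubation: 50 min reaction at room temperature; technique: FRET, CFP and YFP emission; controls: no-enzyme low control and enzyme-plus-DMSO high control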
Platelet DG rel – platelet dense granule release activity | human platelet-rich plasma, SFLLRN dense granule ATP release, luminescence | inhibition, %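 (compounds screened at 7.5 µM in platelet-rich plasma)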 | hit rate 0.22% among 300,000 | AID 1663;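 active = mean replicate score, as percent of positive control, at or above 50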
SENP8 block-2 – blocks the human protease SENP8; Q96LD8; purified SENP8, Z-RLRGG-aminoluciferin cleavage, luminescence; inhibition, % at 10 µM; hit rate 1.2% among 330,000; AID 2540; in the data active = inhibition above about 50%
SENP8 confirm – confirmation of human SENP8 protease inhibitors; shares compounds with SENP7 block; Recombinant SENP8, Z-RLRGG-aminoluciferin luminescence, 60 min; inhibition, % at 12.5 µM; hit rate 40% among 6,200;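 active = mean inhibition across replicates above about 50%, limit read from the data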
SENP6 confirm – human SENP6 inhibition, confirmed; shares compounds with SENP7 block; recombinant SENP6, Z-RLRGG-aminoluciferin luminescence; inhibition, % at 12.5 µM; hit rate 58% among 6,200; AID 488915
SENP7 confirm – confirmation of human SENP7 protease inhibitors; shares compounds with SENP7 block; recombinant SENP7, Z-RLRGG-aminoluciferin luminescence, 40 min; inhibition, % at 12.5 µM; hit rate 69% among 6,200
Casp3 select – inhibits human caspase-3 in SENP selectivity test; shares compounds with SENP7 block; purified caspase-3, Z-DEVD-aminoluciferin luminescence, 60 min; inhibition, % at 12.5 µM; hit rate 60% among 6,200; AID 488918;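 active = mean inhibition above about 50%, limit read from the data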;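 also: plate controls were enzyme with DMSO for no effect and wells without caspase-3 for full effect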
SENP luc ctr – luminescence interference (SENP counter-screen). shares compounds with SENP7 block. Pre-incubated SENP8/Z-RLRGG-aminoluciferin, luciferase luminescence interference. inhibition, % at 12.5 µM. hit rate 39% among 6,200;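 active = mean inhibition above about 50% when retested at one dose, limit read from the data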;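 also: plate controls were DMSO wells with completed reaction for no effect and substrate without enzyme for full effect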
The depositor's hits bear a star; nt = no result given.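 The calls were made as follows, unless noted: active = mean inhibition above about 50% in the one-dose retest (limit read from the data); inactive = the rest.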

SMILES	SENP6 block	SENP8 block-1	SENP7 block	SENP1 inh	Platelet DG rel	SENP8 block-2	SENP8 confirm	SENP6 confirm	SENP7 confirm	Casp3 select	SENP luc ctr
S=c1nc(C2COc3ccccc3O2)[nH][nH]1 (centres undefined)	-10	-1	-2	2	-9	-2	nt	nt	nt	nt	nt
CC(=O)c1c(C)[nH]c(C(=O)CN2CCN(S(=O)(=O)c3ccccc3F)CC2)c1C	-4	11	-2	0	nt	0	nt	nt	nt	nt	nt
CC(=O)NC12CC3CC(C1)CC(C(=O)N1CCN(S(=O)(=O)c4ccccc4C#N)CC1)(C3)C2	nt	8	nt	0	nt	nt	nt	nt	nt	nt	nt
Nc1nc(-c2nc3ccccc3[nH]2)cs1	52*	-30	28	-10	22	6	46	42	72*	78*	58*
CC(C)Oc1cccc(C(=O)Nc2ccc(CN3CCOCC3)cc2)c1	-12	10	6	1	-1	-1	nt	nt	nt	nt	nt
C=CCc1cccc(/C=N/NC(=O)CNc2cccc3ccccc23)c1O	72*	-216	31	-1	-1	34	7	7	18	13	10
C/C(=N\OC(=O)c1ccc(C)cc1)c1sc(C)nc1C	79*	16	77*	7	31	62*	12	73*	92*	79*	57*
COC(=O)c1cc(NC(=O)COC(=O)C2COc3ccccc3O2)cc(C(=O)OC)c1 (centres undefined)	-2	22	3	1	nt	1	nt	nt	nt	nt	nt
Nc1ccc(-n2c(N)c(C(=O)NCc3ccc4c(c3)OCO4)c3nc4ccccc4nc32)cc1	8	-406	2	-63	3	2	nt	nt	nt	nt	nt
CCCN=C1N(C)C[C@@H]2[C@@H]3C(=O)N(C)C(=O)[C@@H]3[C@](Cc3ccccc3)(C(=O)OC)N12	nt	7	1	3	nt	nt	nt	nt	nt	nt	nt
O=C(Nc1c(-c2ccc3c(c2)OCO3)[nH][nH]c1=O)c1ccc2c(c1)OCO2	nt	-91	nt	3	nt	nt	nt	nt	nt	nt	nt
O=C(Nc1ccc2[nH]c(=S)sc2c1)Nc1ccccc1F	97*	-6	99*	-20	18	95*	99*	100*	104*	98*	90*
COC(=O)c1cc(NS(=O)(=O)c2ccc(NC(C)=O)cc2)ccc1Cl	12	4	4	3	20	4	nt	nt	nt	nt	nt
CCOc1ccc(NC(=O)c2ccc(CN3CCc4ccccc4C3)cc2)cc1	-11	9	8	0	9	-4	nt	nt	nt	nt	nt
COc1cc(C(=O)Nc2ccc3c(c2)OCCO3)ccc1OC(F)F	82*	11	77*	2	14	62*	6	71*	90*	76*	75*
C/C(=N\NC(=O)c1cccc(Cl)c1)C1C(=O)c2ccccc2C1=O	97*	26	74*	-55	22	92*	5	97*	101*	88*	81*
CCOC(=O)Cc1csc(NC(=O)c2ccoc2C)n1	88*	-6	89*	-4	-10	74*	84*	84*	94*	93*	83*
COc1ccccc1N1C(=O)c2ccccc2NC1c1ccncc1 (centres undefined)	15	-457	-3	-2	5	-8	nt	nt	nt	nt	nt
COCc1cc(C)nc(N/N=C/c2ccc(Cl)c(Cl)c2)c1C#N	13	8	-2	1	-4	9	nt	nt	nt	nt	nt
O=S(=O)(c1ccccc1C(F)(F)F)N1CCOCC1	-2	21	-7	2	-9	-8	nt	nt	nt	nt	nt
CCCCNc1c(CC(C)C)nc2nc(C)cc(C)n12	nt	6	nt	-9	nt	nt	nt	nt	nt	nt	nt
Cc1ccc(C(=O)Nc2sc3c(c2C(=O)O)CCCCC3)o1	-15	-423	91*	-2	12	97*	98*	100*	103*	98*	97*
Cc1ccn2c(=O)nc(SCC(=O)c3ccc(Cl)cc3)nc2c1	-1	-16	-8	-24	7	9	nt	nt	nt	nt	nt
Cc1cc(NC(=O)c2cc(-c3cccs3)on2)no1	-5	4	7	1	-1	-1	nt	nt	nt	nt	nt
